According to ChEMBL document CHEMBL1122046, “Quaternary heterocyclylamino beta-lactams: a generic alternative to the classical acylamino side chain” (1982):
Converted amounts (≈) assume the structure as drawn.

Test system: Streptococcus pyogenes
Assay: Minimum inhibitory concentration against aerobic organism Streptococcus pyogenes strain 3124
Assay type: functional
Conditions: Streptococcus pyogenes; read-out: MIC
In short: (§1)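 Agar-dilution MIC in µg/mL against aerobic bacterial strains on tryptocase soy agar, with inoculum applied as spots. Most series used 10^5 cfu per spot, and a later series used 10^4 cfu per spot. In some tables, footnoted strains were instead tested on Mueller-Hinton or nutrient agar. β-Lactamase-producing strains are flagged.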

SMILES | MIC [µg/mL]
COC(=O)c1ccc(NC2C(=O)N3C(C(=O)[O-])=C(CSc4nnnn4C)CSC23)[n+](C)c1 (centres undefined) | 16 (≈ 33.5 µM)
Cn1nnnc1SCC1=C(C(=O)[O-])N2C(=O)[C@@H](Nc3cc[n+](COCC(F)(F)F)cc3)[C@H]2SC1 | < 0.06

Next, values leading:

MIC [µg/mL] | SMILES
2 | Cn1nnnc1SCC1=C(C(=O)[O-])N2C(=O)[C@@H](Nc3cc[n+](CC(=O)[O-])cc3)[C@H]2SC1.[Na+]
0.125 (≈ 0.225 µM) | COc1ccc(C[n+]2ccc(N[C@@H]3C(=O)N4C(C(=O)[O-])=C(CSc5nnnn5C)CS[C@H]34)cc2)cc1OC
0.25 (≈ 0.652 µM) | CC1(C)SC2C(Nc3cc[n+](Cc4ccccc4)cc3)C(=O)N2[C@H]1C(=O)[O-] (some centres undefined)

Test system: Morganella morganii
Assay: Minimum inhibitory concentration against aerobic organism Morganella morganii strain 2833
Assay type: functional
Conditions: Morganella morganii; read-out: MIC
In short: as §1

SMILES | MIC [µg/mL]
COC(=O)c1ccc(NC2C(=O)N3C(C(=O)[O-])=C(CSc4nnnn4C)CSC23)[n+](C)c1 (centres undefined) | > 128
Cn1nnnc1SCC1=C(C(=O)[O-])N2C(=O)[C@@H](Nc3cc[n+](COCC(F)(F)F)cc3)[C@H]2SC1 | > 128

Now from value to molecule:

MIC [µg/mL] | SMILES
> 128 | Cn1nnnc1SCC1=C(C(=O)[O-])N2C(=O)[C@@H](Nc3cc[n+](CC(=O)[O-])cc3)[C@H]2SC1.[Na+]
32 (≈ 57.6 µM) | COc1ccc(C[n+]2ccc(N[C@@H]3C(=O)N4C(C(=O)[O-])=C(CSc5nnnn5C)CS[C@H]34)cc2)cc1OC

Test system: Enterobacter cloacae
Assay: Minimum inhibitory concentration against aerobic organism Enterobacter cloacae strain 2646
Assay type: functional
Conditions: Enterobacter cloacae; read-out: MIC
In short: as §1

SMILES | MIC [µg/mL]
COC(=O)c1ccc(NC2C(=O)N3C(C(=O)[O-])=C(CSc4nnnn4C)CSC23)[n+](C)c1 (centres undefined) | > 128
Cn1nnnc1SCC1=C(C(=O)[O-])N2C(=O)[C@@H](Nc3cc[n+](COCC(F)(F)F)cc3)[C@H]2SC1 | < 0.06

Other lines, results leading:

MIC [µg/mL] | SMILES
64 | Cn1nnnc1SCC1=C(C(=O)[O-])N2C(=O)[C@@H](Nc3cc[n+](CC(=O)[O-])cc3)[C@H]2SC1.[Na+]
64 (≈ 115 µM) | COc1ccc(C[n+]2ccc(N[C@@H]3C(=O)N4C(C(=O)[O-])=C(CSc5nnnn5C)CS[C@H]34)cc2)cc1OC
4 (≈ 10.4 µM) | CC1(C)SC2C(Nc3cc[n+](Cc4ccccc4)cc3)C(=O)N2[C@H]1C(=O)[O-] (some centres undefined)

Test system: Klebsiella pneumoniae
Assay: Minimum inhibitory concentration against aerobic organism Klebsiella pneumoniae strain 2882
Assay type: functional
Conditions: Klebsiella pneumoniae; read-out: MIC
In short: as §1

SMILES | MIC [µg/mL]
COC(=O)c1ccc(NC2C(=O)N3C(C(=O)[O-])=C(CSc4nnnn4C)CSC23)[n+](C)c1 (centres undefined) | > 128
Cn1nnnc1SCC1=C(C(=O)[O-])N2C(=O)[C@@H](Nc3cc[n+](COCC(F)(F)F)cc3)[C@H]2SC1 | 1 (≈ 1.93 µM)

Next, values leading:

MIC [µg/mL] | SMILES
8 | Cn1nnnc1SCC1=C(C(=O)[O-])N2C(=O)[C@@H](Nc3cc[n+](CC(=O)[O-])cc3)[C@H]2SC1.[Na+]
0.5 (≈ 0.9 µM) | COc1ccc(C[n+]2ccc(N[C@@H]3C(=O)N4C(C(=O)[O-])=C(CSc5nnnn5C)CS[C@H]34)cc2)cc1OC
16 (≈ 41.7 µM) | CC1(C)SC2C(Nc3cc[n+](Cc4ccccc4)cc3)C(=O)N2[C@H]1C(=O)[O-] (some centres undefined)

Test system: Proteus mirabilis
Assay: Minimum inhibitory concentration against aerobic organism Proteus mirabilis strain 2830
Assay type: functional
Conditions: Proteus mirabilis; read-out: MIC
In short: as §1

SMILES | MIC [µg/mL]
COC(=O)c1ccc(NC2C(=O)N3C(C(=O)[O-])=C(CSc4nnnn4C)CSC23)[n+](C)c1 (centres undefined) | > 128
Cn1nnnc1SCC1=C(C(=O)[O-])N2C(=O)[C@@H](Nc3cc[n+](COCC(F)(F)F)cc3)[C@H]2SC1 | > 128

More lines, now with the values ahead:

MIC [µg/mL] | SMILES
64 | Cn1nnnc1SCC1=C(C(=O)[O-])N2C(=O)[C@@H](Nc3cc[n+](CC(=O)[O-])cc3)[C@H]2SC1.[Na+]
> 64 | COc1ccc(C[n+]2ccc(N[C@@H]3C(=O)N4C(C(=O)[O-])=C(CSc5nnnn5C)CS[C@H]34)cc2)cc1OC

Test system: Proteus vulgaris
Assay: Minimum inhibitory concentration against aerobic organism Proteus vulgaris strain 2829
Assay type: functional
Conditions: Proteus vulgaris; read-out: MIC
In short: as §1

SMILES | MIC [µg/mL]
COC(=O)c1ccc(NC2C(=O)N3C(C(=O)[O-])=C(CSc4nnnn4C)CSC23)[n+](C)c1 (centres undefined) | > 128
Cn1nnnc1SCC1=C(C(=O)[O-])N2C(=O)[C@@H](Nc3cc[n+](COCC(F)(F)F)cc3)[C@H]2SC1 | 4 (≈ 7.73 µM)

More lines, now with the values ahead:

MIC [µg/mL] | SMILES
1 | Cn1nnnc1SCC1=C(C(=O)[O-])N2C(=O)[C@@H](Nc3cc[n+](CC(=O)[O-])cc3)[C@H]2SC1.[Na+]
0.25 (≈ 0.45 µM) | COc1ccc(C[n+]2ccc(N[C@@H]3C(=O)N4C(C(=O)[O-])=C(CSc5nnnn5C)CS[C@H]34)cc2)cc1OC

Test system: Klebsiella aerogenes
Assay: Minimum inhibitory concentration against aerobic organism Enterobacter aerogenes strain 2906
Assay type: functional
Conditions: Klebsiella aerogenes; read-out: MIC
In short: as §1

SMILES | MIC [µg/mL]
COC(=O)c1ccc(NC2C(=O)N3C(C(=O)[O-])=C(CSc4nnnn4C)CSC23)[n+](C)c1 (centres undefined) | > 128
Cn1nnnc1SCC1=C(C(=O)[O-])N2C(=O)[C@@H](Nc3cc[n+](COCC(F)(F)F)cc3)[C@H]2SC1 | 4 (≈ 7.73 µM)

The remaining lines, values ahead:

MIC [µg/mL] | SMILES
32 | Cn1nnnc1SCC1=C(C(=O)[O-])N2C(=O)[C@@H](Nc3cc[n+](CC(=O)[O-])cc3)[C@H]2SC1.[Na+]
8 (≈ 14.4 µM) | COc1ccc(C[n+]2ccc(N[C@@H]3C(=O)N4C(C(=O)[O-])=C(CSc5nnnn5C)CS[C@H]34)cc2)cc1OC

Test system: Pseudomonas aeruginosa
Assay: Minimum inhibitory concentration against aerobic organism Pseudomonas aeruginosa strain 2835
Assay type: functional
Conditions: not given
In short: as §1

SMILES | MIC [µg/mL]
COC(=O)c1ccc(NC2C(=O)N3C(C(=O)[O-])=C(CSc4nnnn4C)CSC23)[n+](C)c1 (centres undefined) | > 128
Cn1nnnc1SCC1=C(C(=O)[O-])N2C(=O)[C@@H](Nc3cc[n+](COCC(F)(F)F)cc3)[C@H]2SC1 | > 128

Now from value to molecule:

MIC [µg/mL] | SMILES
> 128 | Cn1nnnc1SCC1=C(C(=O)[O-])N2C(=O)[C@@H](Nc3cc[n+](CC(=O)[O-])cc3)[C@H]2SC1.[Na+]
> 64 | COc1ccc(C[n+]2ccc(N[C@@H]3C(=O)N4C(C(=O)[O-])=C(CSc5nnnn5C)CS[C@H]34)cc2)cc1OC

Test system: Shigella
Assay: Minimum inhibitory concentration against aerobic organism Shigella species strain 2880
Assay type: functional
Conditions: Shigella; read-out: MIC
In short: as §1

SMILES | MIC [µg/mL]
COC(=O)c1ccc(NC2C(=O)N3C(C(=O)[O-])=C(CSc4nnnn4C)CSC23)[n+](C)c1 (centres undefined) | > 128
Cn1nnnc1SCC1=C(C(=O)[O-])N2C(=O)[C@@H](Nc3cc[n+](COCC(F)(F)F)cc3)[C@H]2SC1 | < 0.06

The remaining lines, values ahead:

MIC [µg/mL] | SMILES
2 | Cn1nnnc1SCC1=C(C(=O)[O-])N2C(=O)[C@@H](Nc3cc[n+](CC(=O)[O-])cc3)[C@H]2SC1.[Na+]
0.25 (≈ 0.45 µM) | COc1ccc(C[n+]2ccc(N[C@@H]3C(=O)N4C(C(=O)[O-])=C(CSc5nnnn5C)CS[C@H]34)cc2)cc1OC
0.25 (≈ 0.652 µM) | CC1(C)SC2C(Nc3cc[n+](Cc4ccccc4)cc3)C(=O)N2[C@H]1C(=O)[O-] (some centres undefined)

Test system: not listed separately
Assay: Minimum inhibitory concentration against aerobic organism Salmonella schottmuelleri strain 2837
Assay type: functional
Conditions: Salmonella; read-out: MIC
In short: as §1

SMILES | MIC [µg/mL]
COC(=O)c1ccc(NC2C(=O)N3C(C(=O)[O-])=C(CSc4nnnn4C)CSC23)[n+](C)c1 (centres undefined) | 128 (≈ 268 µM)
Cn1nnnc1SCC1=C(C(=O)[O-])N2C(=O)[C@@H](Nc3cc[n+](COCC(F)(F)F)cc3)[C@H]2SC1 | < 0.06

Next, values leading:

MIC [µg/mL] | SMILES
4 | Cn1nnnc1SCC1=C(C(=O)[O-])N2C(=O)[C@@H](Nc3cc[n+](CC(=O)[O-])cc3)[C@H]2SC1.[Na+]
0.5 (≈ 0.9 µM) | COc1ccc(C[n+]2ccc(N[C@@H]3C(=O)N4C(C(=O)[O-])=C(CSc5nnnn5C)CS[C@H]34)cc2)cc1OC
0.125 (≈ 0.326 µM) | CC1(C)SC2C(Nc3cc[n+](Cc4ccccc4)cc3)C(=O)N2[C@H]1C(=O)[O-] (some centres undefined)

Test system: Escherichia coli
Assay: MIC against aerobic organism Escherichia coli strain 2891
Assay type: functional
Conditions: Escherichia coli; read-out: MIC
In short: as §1

SMILES | MIC [µg/mL]
COC(=O)c1ccc(NC2C(=O)N3C(C(=O)[O-])=C(CSc4nnnn4C)CSC23)[n+](C)c1 (centres undefined) | > 128
Cn1nnnc1SCC1=C(C(=O)[O-])N2C(=O)[C@@H](Nc3cc[n+](COCC(F)(F)F)cc3)[C@H]2SC1 | < 0.06

The remaining lines, values ahead:

MIC [µg/mL] | SMILES
4 | Cn1nnnc1SCC1=C(C(=O)[O-])N2C(=O)[C@@H](Nc3cc[n+](CC(=O)[O-])cc3)[C@H]2SC1.[Na+]
0.5 (≈ 0.9 µM) | COc1ccc(C[n+]2ccc(N[C@@H]3C(=O)N4C(C(=O)[O-])=C(CSc5nnnn5C)CS[C@H]34)cc2)cc1OC
4 (≈ 10.4 µM) | CC1(C)SC2C(Nc3cc[n+](Cc4ccccc4)cc3)C(=O)N2[C@H]1C(=O)[O-] (some centres undefined)

Test system: Enterococcus faecalis
Assay: Minimum inhibitory concentration against aerobic organism Streptococcus faecalis strain 2864
Assay type: functional
Conditions: not given
In short: as §1

SMILES | MIC [µg/mL]
COC(=O)c1ccc(NC2C(=O)N3C(C(=O)[O-])=C(CSc4nnnn4C)CSC23)[n+](C)c1 (centres undefined) | > 128
Cn1nnnc1SCC1=C(C(=O)[O-])N2C(=O)[C@@H](Nc3cc[n+](COCC(F)(F)F)cc3)[C@H]2SC1 | > 128

Next, values leading:

MIC [µg/mL] | SMILES
> 128 | Cn1nnnc1SCC1=C(C(=O)[O-])N2C(=O)[C@@H](Nc3cc[n+](CC(=O)[O-])cc3)[C@H]2SC1.[Na+]
> 64 | COc1ccc(C[n+]2ccc(N[C@@H]3C(=O)N4C(C(=O)[O-])=C(CSc5nnnn5C)CS[C@H]34)cc2)cc1OC
128 (≈ 334 µM) | CC1(C)SC2C(Nc3cc[n+](Cc4ccccc4)cc3)C(=O)N2[C@H]1C(=O)[O-] (some centres undefined)

Test system: Serratia marcescens
Assay: Minimum inhibitory concentration against aerobic organism Serratia marcescens strain 2852
Assay type: functional
Conditions: Serratia marcescens; read-out: MIC
In short: as §1

SMILES | MIC [µg/mL]
COC(=O)c1ccc(NC2C(=O)N3C(C(=O)[O-])=C(CSc4nnnn4C)CSC23)[n+](C)c1 (centres undefined) | > 128
Cn1nnnc1SCC1=C(C(=O)[O-])N2C(=O)[C@@H](Nc3cc[n+](COCC(F)(F)F)cc3)[C@H]2SC1 | 128 (≈ 247 µM)

Further lines, results first:

MIC [µg/mL] | SMILES
> 128 | Cn1nnnc1SCC1=C(C(=O)[O-])N2C(=O)[C@@H](Nc3cc[n+](CC(=O)[O-])cc3)[C@H]2SC1.[Na+]
64 (≈ 115 µM) | COc1ccc(C[n+]2ccc(N[C@@H]3C(=O)N4C(C(=O)[O-])=C(CSc5nnnn5C)CS[C@H]34)cc2)cc1OC

Test system: Staphylococcus aureus
Assay: Minimum inhibitory concentration against aerobic organism Staphylococcus aureus strain 2868
Assay type: functional
Conditions: Staphylococcus aureus; read-out: MIC
In short: as §1

SMILES | MIC [µg/mL]
COC(=O)c1ccc(NC2C(=O)N3C(C(=O)[O-])=C(CSc4nnnn4C)CSC23)[n+](C)c1 (centres undefined) | > 128
Cn1nnnc1SCC1=C(C(=O)[O-])N2C(=O)[C@@H](Nc3cc[n+](COCC(F)(F)F)cc3)[C@H]2SC1 | 4 (≈ 7.73 µM)

Continued, values first:

MIC [µg/mL] | SMILES
32 | Cn1nnnc1SCC1=C(C(=O)[O-])N2C(=O)[C@@H](Nc3cc[n+](CC(=O)[O-])cc3)[C@H]2SC1.[Na+]
8 (≈ 14.4 µM) | COc1ccc(C[n+]2ccc(N[C@@H]3C(=O)N4C(C(=O)[O-])=C(CSc5nnnn5C)CS[C@H]34)cc2)cc1OC
64 (≈ 167 µM) | CC1(C)SC2C(Nc3cc[n+](Cc4ccccc4)cc3)C(=O)N2[C@H]1C(=O)[O-] (some centres undefined)
